# In publication PMC8602434 (Drugs in R&D, 2021):
# Legend:
# [1] = Healthy volunteers, single-dose arm, sc; assay type: in vivo; settings: human
# In short: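 Double-blind single abdominal sc injection at 0.1, 0.5, 1, 3 or 5 mg versus placebo. Cohorts of six or eight subjects; the 0.1 mg cohort had 4 active and 2 placebo. Serial blood sampling to 48 h post-dose. Plasma assayed by validated bioanalytical method. Noncompartmental analysis: Cmax, tmax, t½, AUC (linear trapezoidal to last quantifiable concentration), AUC∞, CL/F. AEs recorded.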
# [2] = Rat 28-day toxicology study with toxicokinetic analysis, sc; assay type: in vivo
# In short: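 Male and female CD Sprague Dawley rats (233–264 g male, 172–201 g female). 28-day toxicology study (70 per sex) with daily sc dosing at 0, 1.0, 5.0 or 25.0 mg/kg/day. Blood drawn via sublingual vein, three animals per sex per dose at each time point. Noncompartmental analysis of mean concentration–time data gave AUClast, Cmax, tmax and t½.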
# [3] = single 1.0 mg sc, geometric mean, n=6
# [4] = single 3.0 mg sc, mean (SD), n=6
# [5] = single 5.0 mg sc, geometric mean, n=6
# [6] = single 5.0 mg sc, mean (SD), n=6
compound,measurement,setting,value
CCCC[C@H](NC(C)=O)C(=O)N[C@H]1CCC(=O)NC[C@@H](C(=O)N[C@@H](Cc2c[nH]c3ccccc23)C(N)=O)NC(=O)[C@H](CCCNC(=N)N)NC(=O)[C@@H](Cc2ccccc2)NC(=O)[C@H](Cc2c[nH]cn2)NC1=O [PL8177],Cmax/dose,"[1]; single 0.5 mg sc, mean (SD), n=4",16.4 (7.5) ng/mL/mg
same,AUC∞/dose,"[1]; single 0.5 mg sc, median, n=2",59.9 ng·h/mL/mg
same,Vd/F,"[1]; single 0.5 mg sc, median, n=2",74.4 L
same,AUC0–t,"[1]; single 0.5 mg sc, median, n=4",13.3 ng·h/mL
same,AUC∞,"[1]; single 0.5 mg sc, median, n=4",15 ng·h/mL
same,CL/F,"[1]; single 0.5 mg sc, median, n=4",33.6 L/h
same,Cmax,"[1]; single 0.5 mg sc, median, n=4",7.2 ng/mL
same,Cmax/dose,"[1]; single 0.5 mg sc, median, n=4",14.3 ng/mL/mg
same,t½,"[1]; single 0.5 mg sc, median, n=4",156 min
same,AUC∞/dose,"[1]; single 1.0 mg sc, geometric mean, n=3",35.4 ng·h/mL/mg
same,AUC0–t,[1]; [3],39.4 ng·h/mL
same,AUC∞,[1]; [3],44.9 ng·h/mL
same,CL/F,[1]; [3],22.3 L/h
same,Cmax,[1]; [3],16.7 ng/mL
same,Cmax/dose,[1]; [3],16.7 ng/mL/mg
same,t½,[1]; [3],366 min
same,AUC∞/dose,"[1]; single 1.0 mg sc, mean (SD), n=3",35.4 (1.8) ng·h/mL/mg
same,Cmax/dose,"[1]; single 1.0 mg sc, mean (SD), n=6",17.4 (5.0) ng/mL/mg
same,AUC∞/dose,"[1]; single 1.0 mg sc, median, n=3",34.5 ng·h/mL/mg
same,AUC0–t,"[1]; single 1.0 mg sc, median, n=6",39.2 ng·h/mL
same,AUC∞,"[1]; single 1.0 mg sc, median, n=6",45.5 ng·h/mL
same,CL/F,"[1]; single 1.0 mg sc, median, n=6",22.7 L/h
same,Cmax,"[1]; single 1.0 mg sc, median, n=6",18.3 ng/mL
same,Cmax/dose,"[1]; single 1.0 mg sc, median, n=6",18.3 ng/mL/mg
same,t½,"[1]; single 1.0 mg sc, median, n=6",360 min
same,AUC∞/dose,"[1]; single 3.0 mg sc, geometric mean, n=4",50.9 ng·h/mL/mg
same,Cmax/dose,"[1]; single 3.0 mg sc, geometric mean, n=6",17.8 ng/mL/mg
same,AUC∞/dose,"[1]; single 3.0 mg sc, mean (SD), n=4",51.3 (7.7) ng·h/mL/mg
same,AUC0–t,[1]; [4],138 (18.9) ng·h/mL
same,AUC∞,[1]; [4],158 (19.4) ng·h/mL
same,Cmax,[1]; [4],54.4 (11.3) ng/mL
same,Cmax/dose,[1]; [4],18.1 (3.8) ng/mL/mg
same,AUC∞/dose,"[1]; single 3.0 mg sc, median, n=4",51.1 ng·h/mL/mg
same,AUC0–t,"[1]; single 3.0 mg sc, median, n=6",138 ng·h/mL
same,Cmax/dose,"[1]; single 3.0 mg sc, median, n=6",16.4 ng/mL/mg
same,tmax,"[1]; single 3.0 mg sc, median, n=6",36 min
same,AUC0–t,[1]; [5],224 ng·h/mL
same,AUC∞,[1]; [5],237 ng·h/mL
same,AUC∞/dose,[1]; [5],47.5 ng·h/mL/mg
same,CL/F,[1]; [5],21.1 L/h
same,Cmax,[1]; [5],83.4 ng/mL
same,Cmax/dose,[1]; [5],16.7 ng/mL/mg
same,t½,[1]; [5],966 min
same,AUC∞/dose,[1]; [6],48.0 (7.4) ng·h/mL/mg
same,Cmax/dose,[1]; [6],17.6 (6.2) ng/mL/mg
same,AUC0–t,"[1]; single 5.0 mg sc, median, n=6",235 ng·h/mL
same,AUC∞,"[1]; single 5.0 mg sc, median, n=6",246 ng·h/mL
same,AUC∞/dose,"[1]; single 5.0 mg sc, median, n=6",49.2 ng·h/mL/mg
same,CL/F,"[1]; single 5.0 mg sc, median, n=6",20.3 L/h
same,Cmax,"[1]; single 5.0 mg sc, median, n=6",80.9 ng/mL
same,Cmax/dose,"[1]; single 5.0 mg sc, median, n=6",16.2 ng/mL/mg
same,Vd/F,"[1]; single 5.0 mg sc, median, n=6",496 L
same,t½,"[1]; single 5.0 mg sc, median, n=6",1040 min
same,Overall tolerability,[1]; single and multiple ascending sc doses,well tolerated
same,Time after dosing at which PL8177 was first measurable in plasma,[1]; single sc dose,15 min
same,Persistence of measurable PL8177 in plasma,"[1]; single sc dose, at higher doses",up to 48 h
same,"AEs leading to study discontinuation, serious AEs, or severe AEs",[1]; single-dose arm,no reports
same,Dose linearity for AUC∞ and Cmax,[1]; single-dose arm,inconclusive
same,Intact drug excreted in the urine,[1]; single-dose arm,≤ 1%
same,Time after dosing at which Cmax was generally reached (tmax),[1]; single-dose arm,30 to 45 min
same,tmax,"[2]; rat F, 1.0 mg/kg sc daily, Day 14 (truncated curve, 3 data points)",30 min
same,tmax,"[2]; rat F, 1.0 mg/kg sc daily, Day 28",30 min
same,tmax,"[2]; rat F, 5.0 mg/kg sc daily, Day 14 (truncated curve, 3 data points)",60 min
same,tmax,"[2]; rat F, 25.0 mg/kg sc daily, Day 14 (truncated curve, 3 data points)",30 min
same,tmax,"[2]; rat F, 25.0 mg/kg sc daily, Day 28",30 min
same,tmax,"[2]; rat M, 1.0 mg/kg sc daily, Day 1",30 min
same,tmax,"[2]; rat M, 1.0 mg/kg sc daily, Day 14 (truncated curve, 3 data points)",30 min
same,tmax,"[2]; rat M, 1.0 mg/kg sc daily, Day 28",30 min
same,tmax,"[2]; rat M, 5.0 mg/kg sc daily, Day 14 (truncated curve, 3 data points)",60 min
same,tmax,"[2]; rat M, 5.0 mg/kg sc daily, Day 28",30 min
same,tmax,"[2]; rat M, 25.0 mg/kg sc daily, Day 28",15 min
